# NR2E3 ag-1 – inhibitors of NR2E3-RetCOR corepressor binding, primary screen, NR2E3 agonist project, biochemical, TR-FRET, GST-NR2E3, biotin-RetCOR; AID 2300, 2010; inhibition of corepressor binding, % at 4.78 µM; 1536-well; actives 0.12% (n = 320,000); Photoreceptor-specific nuclear receptor (Homo sapiens), Q9Y5X4;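 active = percent inhibition above the cutoff of mean plus 3 SD of all tested compounds, set per screening campaign, cut at about 20% in these data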;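 also: 0% = DMSO wells and 100% = biotin wells as full block of FRET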
# Target sequence (Q9Y5X4 whole entry, looked up): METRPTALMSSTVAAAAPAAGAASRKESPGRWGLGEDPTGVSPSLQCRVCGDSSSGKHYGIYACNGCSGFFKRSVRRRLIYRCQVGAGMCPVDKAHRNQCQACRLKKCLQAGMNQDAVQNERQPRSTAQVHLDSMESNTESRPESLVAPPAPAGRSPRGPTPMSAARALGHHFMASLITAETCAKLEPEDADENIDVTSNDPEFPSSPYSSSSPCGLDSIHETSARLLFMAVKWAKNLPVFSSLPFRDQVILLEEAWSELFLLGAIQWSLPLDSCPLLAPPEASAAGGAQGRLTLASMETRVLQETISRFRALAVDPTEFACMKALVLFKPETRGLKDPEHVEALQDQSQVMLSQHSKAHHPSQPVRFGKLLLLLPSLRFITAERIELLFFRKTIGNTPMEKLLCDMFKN
#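 Format: 1536-well format; test system: GST-NR2E3 and biotin-RetCOR proteins; read-out basis: percent inhibition of TR-FRET ratio; timing: 5 h incubation at 4 °C; detection: time-resolved FRET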
# NR2E3 ag-2 – NR2E3 agonists in two-hybrid cells, primary screen, cell-based, luminescence, CHO-S, Gal4-NCOR/VP16-NR2E3; AID 602229, 2012; luciferase; actives 0.35% (n = 360,000); inhibition of corepressor binding, % at 3.98 µM; Photoreceptor-specific nuclear receptor (Homo sapiens), Q9Y5X4;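 active = inhibition above the mean of all tested compounds plus 3 SD, cut at about 70% in these data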;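 also: 0% = DMSO with NR2E3 transfected cells and 100% = cells lacking NR2E3 construct; higher means lower luciferase signal from less NR2E3 corepressor binding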
# HIF act – HIF pathway transcriptional activators, primary screen, cell-based, U2OS HRE-luciferase, luminescence. U2OS HRE-luciferase reporter; normalized: DMSO 0%, desferrioxamine 100%. activation, % at 7.5 µM (by protocol). actives 0.32% (n = 300,000);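 active = mean activation of at least 10% of the iron chelator positive control signal, with at least half of replicates also reaching 10%; inconclusive = mean and replicate majority disagree about reaching 10%; inactive = mean and most replicates under 10%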
# EBV LMP1 NFkB – EBV LMP1-driven NF-kappaB luciferase reporter inhibitors, primary screen, cell-based, luminescence, single point. LMP1-induced NF-kappaB luciferase reporter cells. inhibition, % at 12.5 µM. actives 0.69% (n = 350,000); in the data active = inhibition above about 41%; inconclusive = no clear call, values can overlap the other calls;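 also: 0% = neutral control wells and 100% = reference inhibitor control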
# TROY NFkB inh – inhibitors of TROY-driven NF-kB signaling, primary screen, Q293 LMP1-TROYcd cells, NF-kB luciferase, uHTS. Q293 LMP1-TROYcd NF-kB luciferase reporter, 4 h. actives 0.98% (n = 360,000). inhibition, % at 10 µM. AID 1347056, 2019;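 active = compounds whose plate-normalised and pattern-corrected inhibition of the luciferase reporter signal at the single screening dose is 50% or more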
# * = called active by the depositor; ? = inconclusive; / = no result given. The list is not random: actives were taken first. Their share in the collection is about 2%.
SMILES,NR2E3 ag-1,NR2E3 ag-2,HIF act,EBV LMP1 NFkB,TROY NFkB inh
Fc1ccc(CNC(=S)Nc2cccc(C(F)(F)F)c2)cc1,-1.4,33.1,-0.3,10.5,20.8
COCCn1c(SCc2ccc(C(=O)OC)o2)nc2ccccc2c1=O,2.1,8.4,/,12.5,-0.9
NC(CCc1ccccc1)c1csc(Nc2ccccn2)n1 (configuration not stated),/,14.6,/,/,11.5
NS(=O)(=O)c1ccc(NC(=O)COC(=O)CC2Sc3ccccc3NC2=O)cc1 (configuration not stated),-0.3,15.4,/,-0.5,11.9
CCc1nc2c(OCc3ccc(F)cc3)cccn2c1N(C)C(=O)c1ccc(C)cc1,/,3.7,/,/,-6.5
O=C(NCCSc1c[nH]c2ccccc12)c1ccc(Br)o1,1.9,-0.9,16.1*,-7.4,-15.7
O=C(c1ccc(OC2CCN(Cc3ccc(F)cc3)CC2)cc1)N1CCCC1,1.2,9.3,52.6*,8.1,-15.8
c1ccc(OCCOCCOc2ccccc2)cc1,/,-19.2,/,-3.6,-36.8
CN(C)c1ccc(-c2nc3ccccc3n2C)cc1,1.4,-127.4,-1.9,49.6*,-3.3
COc1cccc(-c2nc(NC3CCCC3)c3ccccc3n2)c1O,0.0,-12.1,-0.1,1.9,70.5*
CCn1c(SC(C)C(=O)OC)nnc1-c1c[nH]c2ccccc12 (configuration not stated),0.2,11.0,-0.4,75.1*,-2.1
O=C(CSc1ccccn1)Nc1nncs1,-2.7,-1.1,-0.2,-7.7,11.1
CCOC(=O)c1ccc(CC(=O)c2ccc(O)cc2O)o1,2.7,-25.3,3.8,50.6*,27.7
CCCc1ccc(OC(=O)c2ccc(O)cc2Cl)cc1,0.3,-192.6,1.8,-40.5,57.5*
COC(=O)c1ccccc1-n1c(CCC(=O)O)ccc1-c1ccc(F)cc1,-3.0,14.2,0.5,2.3,-17.0
COc1ccccc1N1CC(C(=O)OC(C)C(=O)Nc2ccc(F)cc2)CC1=O (configuration not stated),/,-27.1,/,5.1,-17.5
Cc1cc(C(=O)N2CCN(S(=O)(=O)c3ccc(F)c(Cl)c3)CC2)c(C)o1,1.3,-26.0,/,3.2,7.5
CCc1cccc(OCCCN2C(=O)NC(C)(C)C2=O)c1,-1.7,-9.0,-0.3,-8.2,-5.3
CN(c1ccccc1)S(=O)(=O)c1ccc(NC(=O)c2ccc(-c3ccccc3)cc2)cc1,3.0,82.3*,-0.8,24.3,35.5
O=C(Nc1ncccc1O)c1ccc(S(=O)(=O)Nc2ccccc2)cc1,-3.2,-42.2,72.5*,5.9,16.2
Cc1nnc(SCC(=O)Nc2nonc2C)s1,5.0,-20.8,-0.2,-3.3,8.8
COc1ccc(CCC(=O)Nc2ccc(C)c([N+](=O)[O-])c2)cc1,-0.5,9.6,0.0,62.0*,2.0
CC1=NOC(=O)/C1=C\c1ccc(-c2ccccc2Br)o1,/,-19.9,0.9,5.1,68.2*
Cc1cccc(C(=O)NCN2CCN(c3ccccc3C#N)CC2)c1,/,-50.7,/,82.4*,-8.8
Oc1c(Cl)cc(Cl)c2cccnc12,/,-24.7,-0.2,5.1,63.4*
SMILES,NR2E3 ag-1,NR2E3 ag-2,HIF act,EBV LMP1 NFkB,TROY NFkB inh
CCC(C(=O)NCc1ccc(F)cc1)N(CCc1ccccc1)C(=O)c1snc(C(N)=O)c1N (configuration not stated),-0.8,11.9,0.5,-6.6,-5.5
COc1ccc2c(c1)c1c(n2C)[C@@H]2CC=C(CO)[C@@H](C1)N2C,/,-7.9,/,0.0,1.9
OC[C@@H]1CN(Cc2ccc(Cl)cc2)C[C@H](n2cnc3c(NCc4ccc(F)cc4)ncnc32)O1,/,-21.5,/,/,19.1
COC(=O)c1ccc2nc(-c3ccc(Cl)cc3)c(Cc3ccc(OC)cc3C)n2c1,/,14.5,/,/,51.3*
Cc1nc2c(-c3ccccc3)c(C)[nH]n2c(=O)c1Cc1ccccc1,1.9,25.1,-0.8,9.6,23.5
CCN(c1ccc(OC)cc1)S(=O)(=O)N1CCCC(C(=O)NCc2ccc(OC(C)C)cc2)C1 (configuration not stated),/,18.4,/,-3.3,14.4
COc1ccc(C(NC(C)=O)c2ccc3cccnc3c2O)c(OC)c1 (configuration not stated),-1.5,-41.8,64.6*,58.6*,7.7
Oc1ccccc1/C=N/Nc1nccnc1Cl,1.7,-113.5,126.6*,57.8*,-16.9
COc1ccccc1-c1cccc(-c2nc(C(=O)Nc3nccs3)cc3c2[C@@H](CCO)N(C(=O)CC2CC2)C3)c1,/,-9.1,/,/,4.9
COc1ccc(N2C(=O)CCC2(C#N)c2ccc(OC)cc2)cc1 (configuration not stated),1.6,-11.4,0.1,-6.9,-3.5
COc1cccc(C2=NO[C@@H]3C(=O)N(c4ccc5c(c4)OCCO5)C(=O)[C@H]23)c1OC,-0.6,9.2,-0.6,23.8,68.9*
CCCC1(c2ccccc2)NC(=O)N(CC(=O)NCC2COc3ccccc3O2)C1=O (configuration not stated),3.1,-8.5,/,0.7,4.2
COc1ccc(NC(=O)NNS(=O)(=O)c2ccc(Br)cc2)cc1,/,14.9,-0.8,/,-12.0
COc1ccc(CC(NC(C)=O)C(=O)NC2CCN(C(=O)c3ccncc3)CC2)cc1OC (configuration not stated),3.2,-32.7,-0.1,-0.2,-2.0
NC(=O)Cn1c(=O)n(CCC(=O)NCCSCc2ccccc2)c(=O)c2ccccc21,-2.0,-4.8,0.0,-3.4,71.0*
CCCC(=O)NC(c1ccccc1OC)c1ccc2cccnc2c1O (configuration not stated),0.9,-31.6,69.0*,70.6*,6.6
COc1cc(CC(=O)Nc2nc(C)cs2)cc(OC)c1OC,-1.4,10.4,0.5,-18.0,15.8
CCN1/C(=C/C=C/C=C/c2sc3ccccc3[n+]2CC)Sc2ccccc21,-123.5,/,-0.8,/,/
Cc1cc(C)nc(N/C(=N\S(=O)(=O)Cc2ccccc2)Nc2ccccc2Br)n1,3.2,-15.7,-0.1,54.6*,12.0
O=C(CCc1nnc(Cc2c[nH]c3ccccc23)o1)NCCC1CCCCO1 (configuration not stated),/,-8.6,/,-18.1,-13.2
COc1ccc(OC)c(-c2nnc3n2N=C(c2ccc(OC)c(OC4CCCC4)c2)CS3)c1,/,15.1,/,48.3*,46.5
Cc1cccc(Cn2cc(SCC(=O)Nc3nccs3)c3ccccc32)c1,-0.8,2.5,0.5,82.1*,-21.9
OCCN1CCN(Cc2cc(Cl)c3cccnc3c2O)CC1,0.0,-30.7,2.5,22.9,10.6
CNc1cncc(-c2ccc(S(C)(=O)=O)cc2)n1,/,-55.0,/,/,-0.9

# Screening data from PubChem BioAssay.
